pEC50: −log10 of the molar value. Activity calls are given as the source filed them. The rule behind the calls is not given here.
Assays:
HeLa [1] = assay: Inhibition of deubiquitinase in human HeLa cell extracts assessed as induction of accumulation of high molecular weight mTOR proteins at 1 uM incubated for 2 hrs by immunoblot analysis; assay type: cell-free
Anamorsin (Homo sapiens) [2] = target: Anamorsin (Homo sapiens) (UniProt Q6FI81); assay: Inhibition of recombinant purified CIAPIN1 (unknown origin) assessed as covalent adduct formation at 10 molar equivalents incubated for 2 hrs by electrospray MS analysis
In short: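 His-tagged full-length human CIAPIN1 (AA1-312, C-terminal 7x His/TEV, 27 µM) incubated with 10 molar equivalents of compound (270 µM) in PBS for 2 h at room temperature, then analysed intact by ES-MS.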

Anamorsin (Homo sapiens) [3] = target: Anamorsin (Homo sapiens) (UniProt Q6FI81); assay: Inhibition of CIAPIN1 in human KMS11 crude cell extracts assessed as induction of formation of high molecular weight complexes with CIAPIN1 at 20 uM incubated for 2 hrs in presence of GSH by immunoblot analysis
[4] = target: T1, Ubiquitin carboxyl-terminal hydrolase isozyme L5 (Homo sapiens) (UniProt Q9Y5K5); assay: Covalent binding affinity to UCH-37 in human U2OS cells at 20 uM using probe-1 by ABPP analysis; assay type: cell-based
T1 sequence (whole entry): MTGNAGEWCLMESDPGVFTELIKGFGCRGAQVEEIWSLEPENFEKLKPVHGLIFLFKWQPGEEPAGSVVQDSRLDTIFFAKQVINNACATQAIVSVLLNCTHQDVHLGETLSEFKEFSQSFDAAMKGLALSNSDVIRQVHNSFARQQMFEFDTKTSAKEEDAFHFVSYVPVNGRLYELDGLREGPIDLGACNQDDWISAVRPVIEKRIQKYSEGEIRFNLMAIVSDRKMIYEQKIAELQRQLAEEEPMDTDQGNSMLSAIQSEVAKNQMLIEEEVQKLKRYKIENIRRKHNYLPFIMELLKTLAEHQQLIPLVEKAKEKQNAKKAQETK
In short: (§1)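 U2OS cells pre-incubated 30 min with competitor (0, 5 or 20 µM), then 5 µM probe 1 for 1 h, in triplicate. Lysates in Triton/SDS buffer mixed with heavy R10K8-labelled probe-treated spike, CuAAC-tagged, NeutrAvidin-enriched, reduced, alkylated, trypsin-digested overnight at 37 °C, LC-MS/MS. Log2(L/H) ratios median-normalised and expressed relative to the no-inhibitor condition.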

[5] = target: T2, Ubiquitin carboxyl-terminal hydrolase 28 (Homo sapiens) (UniProt Q96RU2); assay: Covalent binding affinity to USP28 in human U2OS cells at 20 uM using probe-1 by ABPP analysis; assay type: cell-based; in short: as §1
T2 sequence (whole entry): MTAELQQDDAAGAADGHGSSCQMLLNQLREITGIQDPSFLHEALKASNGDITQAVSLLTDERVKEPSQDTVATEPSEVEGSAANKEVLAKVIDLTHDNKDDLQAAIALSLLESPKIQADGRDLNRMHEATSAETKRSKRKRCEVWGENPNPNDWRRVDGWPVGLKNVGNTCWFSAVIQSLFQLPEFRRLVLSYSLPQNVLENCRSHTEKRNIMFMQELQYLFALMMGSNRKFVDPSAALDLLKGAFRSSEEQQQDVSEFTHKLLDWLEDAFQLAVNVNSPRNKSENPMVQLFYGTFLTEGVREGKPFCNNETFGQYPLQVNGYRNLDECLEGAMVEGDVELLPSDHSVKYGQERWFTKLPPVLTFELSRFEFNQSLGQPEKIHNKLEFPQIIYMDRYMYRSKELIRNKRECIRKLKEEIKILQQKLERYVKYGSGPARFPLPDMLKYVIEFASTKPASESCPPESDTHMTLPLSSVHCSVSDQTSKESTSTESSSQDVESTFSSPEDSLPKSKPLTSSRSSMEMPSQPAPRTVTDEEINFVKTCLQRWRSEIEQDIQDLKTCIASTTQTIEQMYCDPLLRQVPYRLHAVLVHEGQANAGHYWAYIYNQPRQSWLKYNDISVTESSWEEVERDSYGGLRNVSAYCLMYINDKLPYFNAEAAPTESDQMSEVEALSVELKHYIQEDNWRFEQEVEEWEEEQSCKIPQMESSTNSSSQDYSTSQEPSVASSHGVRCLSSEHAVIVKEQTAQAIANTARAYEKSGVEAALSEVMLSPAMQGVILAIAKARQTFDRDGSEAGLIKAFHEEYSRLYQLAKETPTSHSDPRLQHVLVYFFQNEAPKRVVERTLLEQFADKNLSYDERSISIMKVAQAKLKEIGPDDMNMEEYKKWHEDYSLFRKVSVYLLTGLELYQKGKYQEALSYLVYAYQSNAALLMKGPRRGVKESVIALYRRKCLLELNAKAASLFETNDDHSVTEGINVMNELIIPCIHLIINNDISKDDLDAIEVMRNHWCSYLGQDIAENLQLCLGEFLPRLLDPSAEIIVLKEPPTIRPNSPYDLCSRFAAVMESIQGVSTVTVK

U2OS = assay: Cytotoxicity in human U2OS cells assessed as reduction in cell viability incubated for 72 hrs Cell-titer Glo reagent based assay; assay type: functional
In short: (§2)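 KMS11 (RPMI, seeded 25,000/well) or U2OS (DMEM, 10,000/well, adhered overnight) given varying concentrations, 72 h, biological triplicates, DMSO and bortezomib controls. CellTiter Glo luminescence; EC50 by dose-response fit.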

KMS-11 [6] = assay: Cytotoxicity in human KMS11 cells assessed as reduction in cell viability incubated for 72 hrs Cell-titer Glo reagent based assay; assay type: functional; settings: KMS-11, 72 h; in short: as §2
Anamorsin (Homo sapiens) [7] = target: Anamorsin (Homo sapiens) (UniProt Q6FI81); assay: Inhibition of recombinant purified CIAPIN1 (unknown origin) assessed as accumulation of protein aggregates at 0.1 to 1.6 uM incubated for 1 to 6 hrs by size exclusion chromatography
Anamorsin (Homo sapiens) [8] = target: Anamorsin (Homo sapiens) (UniProt Q6FI81); assay: Covalent binding affinity to CIAPIN1 in human U2OS cells at 20 uM using probe-1 by ABPP analysis; assay type: cell-based; in short: as §1
Anamorsin (Homo sapiens) [9] = target: Anamorsin (Homo sapiens) (UniProt Q6FI81); assay: Inhibition of CIAPIN1 in human KMS11 cells assessed as deletion of depletion of stable CIAPIN1 levels at 100 nM incubated for 6 hrs by immunoblot analysis; assay type: cell-based
[10] = target: T2, Ubiquitin carboxyl-terminal hydrolase 28 (Homo sapiens); assay: Inhibition of USP28 in human HeLa cell extracts assessed as inhibition of HA-Ub-C2Br probe labeling at 1 to 100 uM incubated for 30 mins by immunoblot analysis; assay type: cell-free
KMS-11 [11] = assay: Cytotoxicity in human KMS11 cells assessed as reduction in cell viability at 1 to 10 uM incubated for 16 hrs in presence of GSH by Alamar blue assay; assay type: functional, cell-based
In short: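 KMS11 seeded at 80,000/well, treated with 1 or 10 µM compound with or without 1 mM GSH for 16 h, 6 biological replicates. Alamar blue fluorescence read at 560/590 nm, normalised to DMSO control.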

Anamorsin (Homo sapiens) [12] = target: Anamorsin (Homo sapiens) (UniProt Q6FI81); assay: Inhibition of CIAPIN1 in human KMS11 crude cell extracts assessed as induction of formation of high molecular weight complexes with CIAPIN1 at 20 uM incubated for 2 hrs by immunoblot analysis
Anamorsin (Homo sapiens) [13] = target: Anamorsin (Homo sapiens) (UniProt Q6FI81); assay: Inhibition of recombinant purified CIAPIN1 (unknown origin) assessed as increase in high molecular weight CIAPIN1 complexes at 1 to 10 molar equivalent 1 by SDS-PAGE and Coomassie Blue staining based method
In short: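 Recombinant CIAPIN1 (1 mg/mL) incubated with DMSO (0.16%) or compound at 1x, 2x, 5x or 10x molar excess, 30 min at 4 °C. Resolved by SDS-PAGE with Coomassie staining.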

Anamorsin (Homo sapiens) [14] = target: Anamorsin (Homo sapiens) (UniProt Q6FI81); assay: Inhibition of recombinant purified CIAPIN1 (unknown origin) assessed as disruption of intra-chain disulfide bond in unmodified peptide containing Cys249
[15] = target: Ubiquitin carboxyl-terminal hydrolase 14 (Homo sapiens) (UniProt P54578); assay: Covalent binding affinity to USP14 in human U2OS cells at 20 uM using probe-1 by ABPP analysis; assay type: cell-based; in short: as §1
HeLa [16] = assay: Inhibition of deubiquitinase in human HeLa cell extracts assessed as inhibition of HA-Ub-C2Br probe labeling at 1 to 100 uM incubated for 30 mins by immunoblot analysis; assay type: cell-free
Anamorsin (Homo sapiens) [17] = target: Anamorsin (Homo sapiens) (UniProt Q6FI81); assay: Inhibition of CIAPIN1 in human KMS11 cells assessed as induction of protein aggregation at 100 nM incubated for 1 hr by immunoblot analysis; assay type: cell-based
Anamorsin (Homo sapiens) [18] = target: Anamorsin (Homo sapiens) (UniProt Q6FI81); assay: Inhibition of recombinant purified CIAPIN1 (unknown origin) assessed as covalent modification of cysteine residues incubated for 30 mins LC-MS/MS analysis
Anamorsin (Homo sapiens) [19] = target: Anamorsin (Homo sapiens) (UniProt Q6FI81); assay: Inhibition of CIAPIN1 in human KMS11 cells assessed as induction of high molecular weight complex formation at 100 nM incubated for 6 hrs by immunoblot analysis; assay type: cell-based

Sequence of Anamorsin (Homo sapiens) (Q6FI81 whole entry, the tested form may be a part): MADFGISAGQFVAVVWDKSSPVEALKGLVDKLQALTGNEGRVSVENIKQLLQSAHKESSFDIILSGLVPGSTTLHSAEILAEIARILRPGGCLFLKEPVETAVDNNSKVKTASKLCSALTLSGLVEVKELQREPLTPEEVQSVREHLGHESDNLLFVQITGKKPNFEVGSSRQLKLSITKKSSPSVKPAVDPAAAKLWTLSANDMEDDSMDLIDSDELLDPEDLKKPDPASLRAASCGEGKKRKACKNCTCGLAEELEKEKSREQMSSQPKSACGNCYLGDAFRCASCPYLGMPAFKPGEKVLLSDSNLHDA
Sequence of Ubiquitin carboxyl-terminal hydrolase 14 (Homo sapiens) (P54578 whole entry): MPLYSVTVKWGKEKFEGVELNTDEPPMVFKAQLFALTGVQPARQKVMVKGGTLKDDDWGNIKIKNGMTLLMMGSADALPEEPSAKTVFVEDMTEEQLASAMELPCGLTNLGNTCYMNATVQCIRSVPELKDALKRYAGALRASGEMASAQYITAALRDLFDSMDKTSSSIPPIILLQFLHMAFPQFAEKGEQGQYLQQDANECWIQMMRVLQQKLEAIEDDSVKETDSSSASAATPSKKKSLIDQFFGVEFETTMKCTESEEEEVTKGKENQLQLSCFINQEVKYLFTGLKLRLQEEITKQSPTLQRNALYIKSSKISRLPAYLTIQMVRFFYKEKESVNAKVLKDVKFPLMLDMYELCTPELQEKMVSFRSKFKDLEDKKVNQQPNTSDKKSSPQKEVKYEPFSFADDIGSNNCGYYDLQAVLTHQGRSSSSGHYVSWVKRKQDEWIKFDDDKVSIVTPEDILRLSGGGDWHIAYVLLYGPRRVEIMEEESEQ

Structure (SMILES) | inhibition (HeLa [1]) | inhibition (Anamorsin (Homo sapiens) [2]) | inhibition (Anamorsin (Homo sapiens) [3]) | Activity [4] | Activity [5] | pEC50 (U2OS) | pEC50 (KMS-11 [6]) | inhibition (Anamorsin (Homo sapiens) [7]) | Activity (Anamorsin (Homo sapiens) [8]) | inhibition (Anamorsin (Homo sapiens) [9]) | inhibition [10] | Activity (KMS-11 [11]) | inhibition (Anamorsin (Homo sapiens) [12]) | inhibition (Anamorsin (Homo sapiens) [13]) | inhibition (Anamorsin (Homo sapiens) [14]) | Activity [15] | inhibition (HeLa [16]) | inhibition (Anamorsin (Homo sapiens) [17]) | inhibition (Anamorsin (Homo sapiens) [18]) | inhibition (Anamorsin (Homo sapiens) [19])
COc1cc(/C=C/C(=O)CC(=O)/C=C/c2ccc(O)c(OC)c2)ccc1O | Active |  |  |  |  |  |  |  |  |  |  |  |  |  |  |  |  |  |  | 
C=CC(=O)N1CC/C(=C\c2ccc(F)c([N+](=O)[O-])c2)C(=O)/C(=C/c2ccc(F)c([N+](=O)[O-])c2)C1 |  | Active | inactive | inactive | inactive | 7.01 | 7.37 | Active | Active | Active | Active | inactive | Active | Active | Active | inactive | Active | Active | Active | Active
C#CCC(=O)N1CC/C(=C\c2ccc(F)c([N+](=O)[O-])c2)C(=O)/C(=C/c2ccc(F)c([N+](=O)[O-])c2)C1 |  |  |  |  |  | 7.09 | 7.34 |  |  |  |  |  |  |  |  |  |  |  |  | 
